Data as given in ChEMBL document CHEMBL3352666, “Human Toll-like receptor 8-selective agonistic activities in 1-alkyl-1H-benzimidazol-2-amines” (J Med Chem, 2014).
The source made the active and inactive calls. The calls are words filed in the database; no cut-off is given here.

Columns and labels:
[1] = target: T1, Toll-like receptor 8 (Homo sapiens) (UniProt Q9NR97); experiment: Induction of TLR8-mediated IL-12p40 in human PBMC after 12 hrs by immunoassay
T1 sequence (whole entry): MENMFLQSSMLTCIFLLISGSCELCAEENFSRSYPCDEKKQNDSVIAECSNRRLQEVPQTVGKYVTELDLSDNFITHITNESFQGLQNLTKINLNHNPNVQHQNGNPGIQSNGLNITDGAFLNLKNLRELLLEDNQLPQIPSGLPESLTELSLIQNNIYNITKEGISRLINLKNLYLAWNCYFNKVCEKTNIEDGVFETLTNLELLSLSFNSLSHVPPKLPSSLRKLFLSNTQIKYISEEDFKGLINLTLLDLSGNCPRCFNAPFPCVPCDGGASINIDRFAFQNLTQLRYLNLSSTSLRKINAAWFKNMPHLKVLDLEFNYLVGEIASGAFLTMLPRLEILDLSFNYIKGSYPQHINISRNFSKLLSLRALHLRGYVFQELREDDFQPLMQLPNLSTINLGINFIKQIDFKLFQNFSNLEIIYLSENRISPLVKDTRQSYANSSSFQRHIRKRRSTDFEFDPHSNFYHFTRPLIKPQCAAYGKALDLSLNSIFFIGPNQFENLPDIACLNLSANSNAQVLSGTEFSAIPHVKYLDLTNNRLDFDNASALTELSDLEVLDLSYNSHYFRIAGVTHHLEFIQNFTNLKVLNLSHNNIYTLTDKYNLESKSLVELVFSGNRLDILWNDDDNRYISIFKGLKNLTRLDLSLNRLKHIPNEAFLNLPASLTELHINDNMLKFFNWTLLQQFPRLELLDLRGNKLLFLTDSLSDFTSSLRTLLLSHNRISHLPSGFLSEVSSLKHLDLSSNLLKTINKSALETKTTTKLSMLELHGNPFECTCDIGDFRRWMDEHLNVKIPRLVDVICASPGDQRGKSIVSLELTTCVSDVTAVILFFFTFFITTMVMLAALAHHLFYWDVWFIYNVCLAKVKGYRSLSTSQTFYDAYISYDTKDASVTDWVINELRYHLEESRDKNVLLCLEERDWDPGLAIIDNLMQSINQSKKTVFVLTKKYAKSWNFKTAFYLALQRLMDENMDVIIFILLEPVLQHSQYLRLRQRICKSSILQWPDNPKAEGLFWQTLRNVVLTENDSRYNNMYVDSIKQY
Outline: (§1)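 Fresh PBMCs were isolated from venous blood on Ficoll-Hypaque gradients and plated at 10^5 cells in 100 µL per well. They were stimulated 12 h with graded compound concentrations. Centrifuged supernatants were assayed in duplicate by multiplexed analyte-specific cytokine bead array.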

[2] = target: T1, Toll-like receptor 8 (Homo sapiens); experiment: Induction of TLR8-mediated IFN-gamma in human PBMC after 12 hrs by immunoassay; outline: as §1

Activity [1]: Active | Activity [2]: Active
SMILES: CCCCCn1c(N)nc2c(C)cccc21
